Compound activity as filed in PubChem BioAssay.
An excerpt weighted towards active compounds, which were near 2.5% of everything screened.
TRPC4 PAM – allosteric potentiators of mouse TRPC4 channel | B-score at 10 µM | Q9QUQ5 | hit rate 0.42% among 310,000 | HEK293 TRPC4beta/mu-opioid, DAMGO EC20, Fluo-4 Ca2+ flux; stronger effect = higher value;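 active means B-score of calcium response area above 5 SD of library B-scores, with initial fluorescence ratio within 5 SD of library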
TRPC6 inhibitor – blocks the mouse TRPC6 cation channel; Q61143; HEK293-TRPC6, membrane potential dye, ACh-evoked depolarization; stronger effect = lower value; B-score at 10 µM; hit rate 1.1% among 310,000; AID 2553;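 active means B-score under library mean minus 3 SD, initial fluorescence not abnormally high, positive integrated signal ratio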;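 further: B-score derived from integrated fluorescence ratio over the kinetic read; more negative B-score means stronger inhibition of depolarization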
TRPC6 act – activates the mouse TRPC6 cation channel; Q61143; HEK293-TRPC6 membrane potential dye fluorescence; stronger effect = higher value; B-score at 10 µM; hit rate 0.13% among 310,000;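 active means B-score of the integrated fluorescence ratio above library mean plus 3 SD, and starting fluorescence ratio within library mean plus 5 SD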;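 further: higher score means more depolarization so channel activation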
DSG3 Ab inh – human desmoglein-3 autoantibody binding inhibition | DSG3-coupled beads, scFv-anti-DSG3-GFP binding, flow cytometry; stronger effect = lower value | binding (percent of control), % at 10 µM | hit rate 0.48% among 310,000 | AID 588358;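 active means binding more than 3 SD below its plate's average and above zero; inconclusive means below that plate limit but binding exactly zero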;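 further: hits lower antibody fragment binding to DSG3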
TRPC4 inh – inhibitors of mouse TRPC4 channel | Q9QUQ5 | HEK293 TRPC4beta/mu-opioid, DAMGO-evoked Fluo4 calcium flux; stronger effect = lower value | B-score at 10 µM | hit rate 0.39% among 300,000;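 active means B-score over 3 SD under the library average, no early fluorescence shift, positive overall ratio signal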
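System: stable TRPC4beta/mu-opioid receptor HEK293 cells; Dosing: single-point compound dosing; Measured by: Fluo4 Ca2+ flux fluorescence; Read-out basis: per-well B score of integrated baseline-normalized Fluo4 ratio.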
TRPC4 act – activators of mouse TRPC4 channel; hit rate 0.49% among 310,000; B-score at 10 µM; AID 2237; Q9QUQ5; HEK293 TRPC4beta/mu-opioid, Fluo4 calcium fluorescence; stronger effect = higher value;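 active means B-score above 5 SD of library B-scores, and initial fluorescence ratio not above library mean plus 5 SD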;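 further: positive B-score marks a calcium rise read as TRPC4 activation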
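Material: HEK293 stable line with TRPC4beta plus mu-opioid receptor; technique: Fluo4 calcium-sensitive dye fluorescence, kinetic, 1 Hz baseline; timing: Fluo4 dye loading 45 min at room temperature, 110 s recording; controls: assay buffer as low control, maximal DAMGO as high control; read-out: integrated baseline-normalised fluorescence ratio, converted to per-well B score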
Large screens that a line does not name were inactive.

O=C(NC(=S)NNC(=O)c1ccccc1[N+](=O)[O-])c1ccc(Br)cc1	TRPC4 act 142
CCCCC(c1nnnn1CC1CCCO1)N1CCN(Cc2ccccc2)CC1 (configuration not stated)	TRPC4 inh -6, TRPC4 act 93
Cc1cccc(-c2csc(N)c2C(=O)OC(C)C)c1	TRPC4 inh -6
O=C(NCc1ccco1)c1ccccc1SCC(=O)N1CCCC1	none (no result: TRPC4 PAM, TRPC6 inhibitor, TRPC6 act, TRPC4 inh, TRPC4 act)
CCN(CC)CCSc1nc(O)c(C(C)C)c(=O)[nH]1	TRPC4 PAM 12, TRPC4 act 80
CCOC(=O)C1C(c2ccc(O)c(O)c2)NC(=S)NC1(O)C(F)(F)F (configuration not stated)	none
COc1ccc(C2=NN(C(=O)/C=C/c3ccccc3)C(c3ccccc3)C2)c(OC(C)=O)c1 (configuration not stated)	none
CC1CCCN(S(=O)(=O)c2ccc(NC(=O)C3CCN(C(=O)c4ccco4)CC3)cc2)C1 (configuration not stated)	TRPC4 act 60
CCOc1ccc(NS(=O)(=O)c2ccc(C(=O)NCc3ccccn3)cc2)cc1	TRPC4 act 44
CCCc1c(C(=O)NNc2cccc(Cl)c2)cnn1-c1ccccc1	none (no result: DSG3 Ab inh)
COc1cc(/C=C/C=C2/CC/C(=C/C=C/c3ccc(O)c(OC)c3)C2=O)ccc1O	DSG3 Ab inh 35.7 (no result: TRPC4 PAM, TRPC6 inhibitor, TRPC6 act, TRPC4 inh, TRPC4 act)
Cc1ccccc1NC(=O)Cc1nc(COC(=O)c2ccc([N+](=O)[O-])cc2)cs1	none (no result: TRPC4 PAM, TRPC6 inhibitor, TRPC6 act, TRPC4 inh, TRPC4 act)
COc1ccc(C(=O)C2CCCN(C3Cc4ccccc4C3)C2)cc1OC (configuration not stated)	TRPC4 act 87
O=C(CSc1ccsc1[N+](=O)[O-])Nc1cc(F)ccc1F	DSG3 Ab inh 54
Cc1nc([N+](=O)[O-])cn1CC(O)c1ccc(-c2ccccc2)cc1 (configuration not stated)	none
CC(OC(=O)c1ccc(Cl)c(S(=O)(=O)N2CCOCC2)c1)C(=O)Nc1ccc(S(N)(=O)=O)cc1 (configuration not stated)	DSG3 Ab inh inconclusive
Cc1cc2ccccc2n1CCNC(=O)c1cccs1	DSG3 Ab inh 61
O=C(c1ccc2c(c1)OCO2)C1CCCN(Cc2ccccc2OC(F)F)C1 (configuration not stated)	TRPC4 inh -7 (no result: DSG3 Ab inh)
CCOCCCn1c(SCc2ccccc2)nnc1-c1ccncc1	none
COC(=O)c1sccc1NC(=S)N1CCN(c2cc(C)ccc2C)CC1	none
CCC(=O)N1CCc2cc(Br)cc(S(=O)(=O)NCCCN(C)Cc3ccccc3)c21	TRPC4 PAM 40, TRPC4 act 82
CCOc1ccc(C(=O)NCC(c2cccs2)N(C)C)cc1 (configuration not stated)	TRPC4 act 50
COc1cc(/C=C2\COC/C(=C\c3ccc(O)c(OC)c3)C2=O)ccc1O	none
COc1ccc2nc(NC(=O)CSc3nnnn3C3CCCCC3)sc2c1	none
CCOc1ccc(CCNC(=O)CSCC(=O)Nc2cccc(C)c2)cc1OCC	none
CCN(c1ccccc1)S(=O)(=O)c1ccc(C(=O)NCc2ccco2)cc1	none (no result: TRPC4 PAM, TRPC6 inhibitor, TRPC6 act, TRPC4 inh, TRPC4 act)
CC1CC(C)CN(CCC(=O)Nc2ccc(Br)cc2)C1 (configuration not stated)	TRPC4 act 44
Cc1nc2nc(-c3ccccc3)cn2nc1C	none
CCOc1ccc(NC(=O)C/C(C)=N/NC(=O)COc2ccc(Br)cc2C)cc1	none
O=C(Nc1ccccc1-c1ccccc1)c1cnccn1	TRPC4 PAM 13 (no result: DSG3 Ab inh)
Cc1ccc2nc(/N=C(\N)NC(=O)NC3CCCCC3)nc(C)c2c1	TRPC4 act 55
O=C(COc1coc(CN2CCN(c3ccccc3F)CC2)cc1=O)Nc1ccccc1	TRPC4 PAM 32
CN1CCCC(OC(=O)c2cc(Cl)cc(Cl)c2)C1 (configuration not stated)	TRPC4 act 193
O=C(CN1CCN(Cc2ccc3c(c2)OCO3)CC1)NCC(F)(F)F	none
O=C(CNc1cccc(S(=O)(=O)N2CCCC2)c1)Nc1ccc(F)cc1F	none
